According to ChEMBL document CHEMBL1133693, “Peptide and peptide mimetic inhibitors of antigen presentation by HLA-DR class II MHC molecules. Design, structure-activity relationships, and X-ray crystal structures” (J Med Chem, 2000):
Starred links: 1 amine or outer side, 2 acyl side, 3 side chain; linkers in the order of their positions; H or OH if unused. Non-standard residues stand in square brackets, D forms with d. Residues, ends and D or L forms follow the SMILES beside them. ξ: configuration not given here. Haic = O=C1[C@@H](N[*:1])CCc2cccc3c2N1[C@H](C(=O)[*:2])C3; X1 = O=C([C@@H]1C(c2ccccc2)CCN1[*:1])[*:2]; NMePhg = CN[C@H](C(=O)O)c1ccccc1; Tic = O=C(O)[C@@H]1Cc2ccccc2CN1; Cha = N[C@@H](CC1CCCCC1)C(=O)O; NMeL = CN[C@@H](CC(C)C)C(=O)O; ξTle = CC(C)(C)C(N)C(=O)O; NMeA = CN[C@@H](C)C(=O)O; ξNMeA = CNC(C)C(=O)O

Tests used:
[1] = Degradation half-time was evaluated; type: ADME
Procedure, shortened: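 Each test peptide at 1.0 mg/mL in pH 6.0 phosphate buffer (88 mM KH2PO4, 12 mM Na2HPO4, 1.33 mM EDTA, 2.0 mM cysteine, internal standard) was prewarmed to 32 °C. Cathepsin B was preactivated 5 min at 37 °C and added at 0.3 U per micromole of compound. Half-time from ln(A0 − A) vs time, t1/2 = 0.693/k.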

[2] = Mean relative potency is the ratio of potencies of 'Ac-(Cha)RAMASL-NH2' and compound, to inhibit MHC class II DRB1*0101
Procedure, shortened: (§1)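 Scintillation proximity competition assay. Test compounds competed against the radioligand, and bound counts were read by scintillation. Ac-(Cha)RAMASL-NH2 was run as standard competitor in every run. Potency is the ratio of standard IC50 to compound IC50.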

[3] = Mean relative potency is the ratio of potencies of 'Ac-(Cha)RAMASL-NH2' and compound, to inhibit MHC class II DRB1*0401; procedure, shortened: as §1
[4] = Mean relative potency is the ratio of potencies of 'Ac-(Cha)RAMASL-NH2' and compound, to inhibit MHC class II DRB1*0404; procedure, shortened: as §1
[5] = test system: T-cell; assay: T-cell inhibitory potency relative to the IC50 of a(Cha)AAAKTAAAAa-NH2 iMHC class II DRB1*0101; type: functional, Homo sapiens
[6] = test system: T-cell; assay: T-cell inhibitory potency relative to the IC50 of a(Cha)AAAKTAAAAa-NH2 in MHC class II DRB1*0401; type: functional, Homo sapiens
[7] = target: Cathepsin B (Bos taurus) (UniProt P07688); assay: Percent of original compound remaining with cathepsin B after incubation for 4 hrs was determined by HPLC
[8] = test system: T-cell; assay: T-cell inhibitory potency relative to the IC50 of a(Cha)AAAKTAAAAa-NH2 MHC class II DRB1*0101; type: functional, Homo sapiens
[9] = Mean relative potency is the ratio of potencies of 'Ac-(Cha)RAMASL-NH2' and compound to inhibit MHC class II DRB1*0101; procedure, shortened: as §1
[10] = Mean relative potency is the ratio of potencies of 'Ac-(Cha)RAMASL-NH2' and compound to inhibit MHC class II DRB1*0401; procedure, shortened: as §1

| half-life [1] [min] | Mean relative potency [2] | Mean relative potency [3] | Mean relative potency [4] | % remaining [7] [%] | Mean relative potency [9] | Mean relative potency [10] | Structure (SMILES) | T-cell inhibition [5] | T-cell inhibition [6] | T-cell inhibition [8] |
| --- | --- | --- | --- | --- | --- | --- | --- | --- | --- | --- |
| 3 | 1 | 1 | 1 | 0 | – | – | CSCC[C@H](NC(=O)[C@H](C)NC(=O)[C@H](CCCN=C(N)N)NC(=O)[C@H](CC1CCCCC1)NC(C)=O)C(=O)N[C@@H](C)C(=O)N[C@@H](CO)C(=O)N[C@@H](CC(C)C)C(N)=O (Ac-[Cha]RAMASL-NH2) | 0.12 | 0 | – |
| 4.6 | – | – | – | – | – | – | CSCC[C@H](NC(=O)[C@H](C)NC(=O)[C@H](CCCN=C(N)N)NC(=O)[C@H](CC1CCCCC1)NC(C)=O)C(=O)N[C@@H](C)C(=O)N[C@@H](CO)C(=O)N(C)[C@@H](CC(C)C)C(N)=O | – | – | – |
| – | 0.49 | 0.22 | – | 116 | – | – | CSCC[C@@H](NC(=O)[C@H]1Cc2ccccc2CN1C(=O)[C@H](CCCN=C(N)N)NC(=O)[C@H](CC1CCCCC1)NC(C)=O)C(=O)N1CCC(c2ccccc2)[C@@H]1C(=O)N[C@@H](CO)C(=O)N(C)[C@@H](CC(C)C)C(N)=O (some centres not stated) | – | 2.7 | 2.5 |
| – | – | – | – | 93 | 1.15 | 2.02 | CSCC[C@@H](NC(=O)[C@@H](c1ccccc1)N(C)C(=O)[C@H](CCCN=C(N)N)NC(=O)[C@H](CC1CCCCC1)NC(C)=O)C(=O)N[C@@H](C)C(=O)N[C@@H](CO)C(=O)N[C@H](C(N)=O)C(C)(C)C | – | – | – |
| – | – | – | – | 109 | 0.12 | 0.27 | CC(=O)N[C@@H](CC1CCCCC1)C(=O)N[C@@H](CCCN=C(N)N)C(=O)N1Cc2ccccc2C[C@H]1C(=O)N[C@H]1CCc2cccc3c2N(C1=O)[C@H](C(=O)N[C@@H](CO)C(=O)N(C)[C@@H](C)C(N)=O)C3 (Ac-[Cha]R[Tic][Haic]S[NMeA]-NH2) | 0.2 | 0.7 | – |
| – | 0 | 0 | 0 | – | – | – | CC(=O)N[C@@H](CC1CCCCC1)C(=O)N[C@@H](CCCN=C(N)N)C(=O)N[C@@H](C)C(N)=O | – | – | – |
| – | – | – | – | 43 | 1.64 | 1.27 | CSCC[C@@H](NC(=O)[C@@H](c1ccccc1)N(C)C(=O)[C@H](CCCN=C(N)N)NC(=O)[C@H](CC1CCCCC1)NC(C)=O)C(=O)N(C)[C@@H](C)C(=O)N[C@@H](CO)C(=O)N[C@H](C(N)=O)C(C)(C)C | – | – | – |
| 4.8 | – | – | – | 0 | – | – | CSCC[C@H](NC(=O)[C@H](C)NC(=O)[C@H](CCCN=C(N)N)NC(=O)[C@H](CC1CCCCC1)NC(C)=O)C(=O)N(C)[C@@H](C)C(=O)N[C@@H](CO)C(=O)N(C)[C@@H](CC(C)C)C(N)=O (Ac-[Cha]RAM[NMeA]S[NMeL]-NH2) | – | – | – |
| – | – | – | – | 98 | 0.84 | 0.63 | CSCC[C@@H](NC(=O)[C@H]1Cc2ccccc2CN1C(=O)[C@H](CCCN=C(N)N)NC(=O)[C@H](CC1CCCCC1)NC(C)=O)C(=O)N1CCC(c2ccccc2)[C@@H]1C(=O)N[C@@H](CO)C(=O)N(C)[C@@H](C)C(N)=O (some centres not stated) | 6.9 | 4.6 | – |
| – | – | – | – | 141 | 0.01 | 0.37 | CC(=O)N[C@@H](CC1CCCCC1)C(=O)N[C@@H](CCCN=C(N)N)C(=O)N(C)[C@H](C(=O)N[C@H]1CCc2cccc3c2N(C1=O)[C@H](C(=O)N[C@@H](CO)C(=O)N(C)C(C)C(N)=O)C3)c1ccccc1 (some centres not stated) (Ac-[Cha]R[NMePhg][Haic]S[ξNMeA]-NH2) | <0.2 | 4.6 | – |
| 10700 | – | – | – | 99 | – | – | CSCC[C@H](NC(=O)[C@H](C)N(C)C(=O)[C@H](CCCN=C(N)N)NC(=O)[C@H](CC1CCCCC1)NC(C)=O)C(=O)N(C)[C@@H](C)C(=O)N[C@@H](CO)C(=O)N(C)[C@@H](CC(C)C)C(N)=O (Ac-[Cha]R[NMeA]M[NMeA]S[NMeL]-NH2) | – | – | – |
| 7.3 | 1.22 | 0.6 | – | 0 | – | – | CSCC[C@H](NC(=O)[C@H](C)NC(=O)[C@H](CCCN=C(N)N)NC(=O)[C@H](CC1CCCCC1)NC(C)=O)C(=O)N(C)[C@@H](C)C(=O)N[C@@H](CO)C(=O)N[C@@H](CC(C)C)C(N)=O (Ac-[Cha]RAM[NMeA]SL-NH2) | – | – | – |
| – | 0.05 | 0.01 | 0.005 | – | – | – | CSCC[C@H](NC(=O)[C@H](C)NC(=O)[C@H](CCCN=C(N)N)NC(=O)[C@H](CC1CCCCC1)NC(C)=O)C(N)=O (Ac-[Cha]RAM-NH2) | – | – | – |
| – | – | – | – | 126 | 0.06 | 0.23 | CC(=O)N[C@@H](CC1CCCCC1)C(=O)N[C@@H](CCCN=C(N)N)C(=O)N(C)[C@H](C(=O)N[C@H]1CCc2cccc3c2N(C1=O)[C@H](C(=O)N[C@@H](CO)C(=O)NC(C(N)=O)C(C)(C)C)C3)c1ccccc1 (some centres not stated) (Ac-[Cha]R[NMePhg][Haic]S[ξTle]-NH2) | 2.3 | 3 | – |
| – | – | – | – | 95 | 0.01 | 0.11 | CC(=O)N[C@@H](CC1CCCCC1)C(=O)N[C@@H](CCCN=C(N)N)C(=O)N(C)[C@H](C(=O)N[C@H]1CCc2cccc3c2N(C1=O)[C@H](C(=O)N[C@@H](CO)C(=O)N(C)[C@@H](CC(C)C)C(N)=O)C3)c1ccccc1 (Ac-[Cha]R[NMePhg][Haic]S[NMeL]-NH2) | 0.1 | 1 | – |
| – | – | – | – | 106 | 0.03 | 0.18 | CC(=O)N[C@@H](CC1CCCCC1)C(=O)N[C@@H](CCCN=C(N)N)C(=O)N(C)[C@@H](C)C(=O)N[C@H]1CCc2cccc3c2N(C1=O)[C@H](C(=O)N[C@@H](CO)C(=O)N(C)[C@@H](CC(C)C)C(N)=O)C3 (Ac-[Cha]R[NMeA][Haic]S[NMeL]-NH2) | <0.04 | 2.32 | – |
| – | – | – | – | 97 | 0.29 | 0.38 | CSCC[C@@H](NC(=O)[C@H](NC(=O)[C@H](CCCN=C(N)N)NC(=O)[C@H](CC1CCCCC1)NC(C)=O)C(C)(C)C)C(=O)N(C)[C@@H](C)C(=O)N[C@@H](CO)C(=O)N[C@H](C(N)=O)C(C)(C)C | – | – | – |
| – | 0.25 | 0.07 | 0.03 | – | – | – | CSCC[C@H](NC(=O)[C@H](C)NC(=O)[C@H](CCCN=C(N)N)NC(=O)[C@H](CC1CCCCC1)NC(C)=O)C(=O)N[C@H](C)C(N)=O | – | – | – |
| – | – | – | – | 99 | 0.89 | 1.05 | CSCCC(NC(=O)[C@H]1Cc2ccccc2CN1C(=O)[C@H](CCCN=C(N)N)NC(=O)[C@H](CC1CCCCC1)NC(C)=O)C(=O)N(C)[C@@H](C)C(=O)N[C@@H](CO)C(=O)N(C)[C@@H](C)C(N)=O (some centres not stated) | – | – | – |
| – | 0.34 | 1.14 | 0.32 | – | – | – | CSCC[C@H](NC(=O)[C@H](C)NC(=O)[C@H](CCCN=C(N)N)NC(=O)[C@H](CC1CCCCC1)NC(C)=O)C(=O)N[C@H](C)C(=O)N[C@@H](CO)C(N)=O | – | – | – |
| – | – | – | – | – | – | – | CSCC[C@H](NC(=O)[C@H](C)N(C)C(=O)[C@H](CCCN=C(N)N)NC(=O)[C@H](CC1CCCCC1)NC(C)=O)C(=O)N1CCC(c2ccccc2)[C@H]1C(=O)N[C@@H](CO)C(=O)N(C)[C@@H](C)C(N)=O (some centres not stated) (Ac-[Cha]R[NMeA]M[X1]S[NMeA]-NH2) | 3.7 | 1.2 | – |
